Pemphigus Ab inh: inhibitors of pemphigus antibody binding to human desmoglein-3 | P32926 | DSG3-coupled beads, scFv-anti-DSG3-GFP binding, flow cytometry; hits give low values | binding (percent of control), % at 10 µM | 310,000 compounds, 0.48% hits | AID 588358;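 active means binding more than 3 SD below its plate's average and above zero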;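 further: hits lower antibody fragment binding to DSG3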
HDAC3 inh: inhibitors of human histone deacetylase 3 | recombinant HDAC3, fluorogenic peptide/trypsin coupled, fluorescence | inhibition, % at 8.3 µM | 320,000 compounds, 0.15% hits | AID 2718; in the data active means inhibition above about 26%, passing the limit was not always enough
Arr AP2 block: human beta-arrestin and AP2 interaction inhibition. FITC-arrestin peptide / GST-AP2 beads, flow cytometry; AP2 beta2 appendage carries R879A mutation. inhibition, % at 10 µM. 340,000 compounds, 0.31% hits;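 active means inhibition above a set limit, near 3 SD of compounds lacking own fluorescence, cut at about 54% in these data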
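Material – AP2 appendage R879A on GSH beads · Buffer or medium – PBS with 0.05% Tween 20 and 0.1% BSA · Probe or stimulus – fluorescein-tagged arrestin peptide at 50 nM final · Incubation – compound with beads 12 min RT, then probe 1 h RT · Detection – high-throughput flow cytometry of beads, ex 488, em 535 nm · Evaluation – percent response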
T cell HTS: T cell immune modulation candidate | response (vesicle binding), % at 7 µM | 330,000 compounds, 0.068% hits | AID 2052 | 2C CD8+ T cell-vesicle binding, flow cytometry; hits give low values;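 active means response, share of CD8 T cells binding vesicles, and their 90th percentile fluorescence all below set limits, cut at about 80% in these data, passing the limit was not always enough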;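 further: values below 100% mean blocked vesicle binding to the CD8+ T cells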
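Also added: QL9-peptide-loaded Drosophila micro-vesicles bearing Ld, ICAM-1 and B7-1; Test system: purified 2C TCR transgenic mouse naive CD8+ T cells; Measured by: cytometric PE anti-B7-1 and Alexa647 anti-CD8 signals after 1% paraformaldehyde fixation; Timing: binding step 1.5 h, 37 °C, antibody labelling 20 min, ice.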
LANA-H2B inh: blocks KSHV LANA binding to histone H2A/H2B; inhibition, % (test concentration not listed); Q9QR71; 320,000 compounds, 0.6% hits; cell-free LANA-H2A/H2B peptide, fluorescence polarization; AID 2629; in the data active means inhibition mostly above about 10%, no sharp cut-off; inactive means mostly below about 6.7%
Target sequence (Q9QR71 whole entry, looked up): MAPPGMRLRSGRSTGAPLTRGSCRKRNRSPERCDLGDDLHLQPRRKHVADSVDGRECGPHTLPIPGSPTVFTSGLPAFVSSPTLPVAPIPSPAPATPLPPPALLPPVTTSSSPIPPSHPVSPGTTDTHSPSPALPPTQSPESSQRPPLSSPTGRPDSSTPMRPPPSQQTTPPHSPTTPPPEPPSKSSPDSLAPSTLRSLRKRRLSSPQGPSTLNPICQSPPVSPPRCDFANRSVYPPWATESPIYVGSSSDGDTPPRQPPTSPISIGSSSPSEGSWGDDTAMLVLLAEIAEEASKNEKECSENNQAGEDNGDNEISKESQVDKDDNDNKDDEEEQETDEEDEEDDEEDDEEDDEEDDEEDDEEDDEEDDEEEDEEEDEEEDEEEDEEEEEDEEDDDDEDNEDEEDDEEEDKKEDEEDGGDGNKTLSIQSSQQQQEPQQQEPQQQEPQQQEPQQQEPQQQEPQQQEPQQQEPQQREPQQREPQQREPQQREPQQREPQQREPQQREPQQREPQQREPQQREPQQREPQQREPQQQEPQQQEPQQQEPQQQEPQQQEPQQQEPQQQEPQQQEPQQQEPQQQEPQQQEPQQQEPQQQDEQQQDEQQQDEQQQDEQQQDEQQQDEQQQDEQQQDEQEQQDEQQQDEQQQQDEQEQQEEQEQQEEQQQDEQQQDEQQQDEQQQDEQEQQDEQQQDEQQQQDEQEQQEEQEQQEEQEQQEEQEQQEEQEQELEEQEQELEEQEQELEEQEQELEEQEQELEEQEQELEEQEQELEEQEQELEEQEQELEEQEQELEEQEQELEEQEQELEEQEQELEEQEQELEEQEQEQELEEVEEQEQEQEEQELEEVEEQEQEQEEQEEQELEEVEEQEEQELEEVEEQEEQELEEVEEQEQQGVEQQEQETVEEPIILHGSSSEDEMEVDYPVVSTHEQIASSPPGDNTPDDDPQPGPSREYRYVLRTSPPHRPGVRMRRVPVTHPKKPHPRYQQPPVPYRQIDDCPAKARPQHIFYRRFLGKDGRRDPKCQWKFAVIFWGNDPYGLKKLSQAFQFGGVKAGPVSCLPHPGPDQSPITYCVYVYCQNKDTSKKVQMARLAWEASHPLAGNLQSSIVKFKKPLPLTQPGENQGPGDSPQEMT
A number is an active result; - = inactive; ? = inconclusive; . = no result given; + = active, no number. Rows were chosen to be rich in hits. Some 1.5% of all compounds tested hit in one or more screens of this group.

SMILES	Pemphigus Ab inh	HDAC3 inh	Arr AP2 block	T cell HTS	LANA-H2B inh
Cc1cccc(CC2CC(=O)N(c3ccc(C)cc3Br)C2=O)c1 (stereo not drawn)	-	-	-	-	25.6
Cc1ccccc1NC(=O)Cc1nc(COC(=O)c2ccc(S(C)(=O)=O)c([N+](=O)[O-])c2)cs1	-	.	-	-	.
CCOc1ccc(/C=C2\CCC(C3CCCC3)C2=O)cc1 (stereo not drawn)	-	-	-	-	-
Cc1ccc(NC(=O)CSCC(=O)OCc2cc(=O)oc3cc(O)ccc23)c(C)c1	-	-	-	-	-
Cn1ccsc1=NC(=O)c1cccc(OC(F)F)c1	-	-	-	-	-
O=C(NC(=S)Nc1ccc(NC(=O)c2cccs2)cc1)c1ccco1	-	-	-	-	-
COc1ccc(OC)c(NC(=O)c2nc(-c3ccccc3)oc2C)c1	82.7	-	-	-	-
CC(=O)Nc1ccccc1C(=O)C(=O)Nc1ccccc1	-	-	-	-	4.6
CCn1cc(C(=O)OCC(=O)N(C)Cc2ccccc2)c(=O)c2ccc(C)nc21	-	-	-	-	61
NC(CSC(c1ccccc1)(c1ccccc1)c1ccc2c(c1)OCO2)C(=O)O (stereo not drawn)	93	.	.	.	.
N#C/C(=C/c1cn(-c2ccccc2)nc1-c1cccc(S(=O)(=O)N2CCCC2)c1)C(=O)NCc1ccco1	-	-	-	-	-
COc1ccc(C(=O)Nc2ccc3c(c2)n(C)c(=O)n3C)cc1OC	-	-	-	-	-
O=S(=O)(NC1CC2CCC1C2)c1ccc2c(c1)OCCO2 (stereo not drawn)	-	-	-	-	20
CCOc1ccc(N2C(=O)S/C(=C\c3cccn3C)C2=O)cc1	-	-	-	-	20
O=C(COc1ccc2c3c(c(=O)oc2c1)CCC3)NCCCN1CCCC1=O	-	-	-	-	-
Cc1ccc(NC(=O)Cc2ccc([N+](=O)[O-])cc2)c(Br)c1	6.2	-	-	-	-
CC(C)n1cnnc1SCC(=O)Nc1ccc(N2CCCCC2)cc1	-	.	-	-	-
COc1cc(/C=C2/C(=N)N3OC(C)=CC3=NC2=O)ccc1OC(=O)c1ccco1	60.8	-	-	-	-
CC(C)Oc1ccc(Cl)cc1Nc1nc(NCCO)nc(N2CCCC2)n1	-	28	-	-	-
COc1ccc(C2CC(=O)N3CN(c4ccc(C)c(Cl)c4)CSC3=C2C#N)cc1OC (stereo not drawn)	-	43	-	-	-
COc1ccc(N(CC(=O)N/N=C/c2cc(Br)c(C)o2)S(=O)(=O)c2ccc(NC(C)=O)cc2)cc1	-	-	-	-	25
COc1ccc(N2CSC3=C(C#N)C(c4cc(OC)c(OC)cc4OC)CC(=O)N3C2)c(OC)c1 (stereo not drawn)	-	38	-	-	-
C[C@H]1C[C@H]2[C@@H]3CCC4=CC(=O)C=C[C@]4(C)[C@@]3(F)[C@@H](O)C[C@]2(C)[C@@]1(O)C(=O)CO	-	-	-	-	-
COc1cc2c(cc1NC(=O)CSCC(=O)O)oc1ccccc12	-	-	-	-	-
Cc1ccc(S(=O)(=O)N2CCN(C(=O)C3CCN(C(=O)c4ccc(F)cc4)CC3)CC2)c(C)c1	-	-	-	-	21.9
SMILES	Pemphigus Ab inh	HDAC3 inh	Arr AP2 block	T cell HTS	LANA-H2B inh
O=C(Nc1ccc(-c2nc3ccccc3[nH]2)cc1)C1CCCN(Cc2ccn[nH]2)C1 (stereo not drawn)	-	.	.	.	.
Cc1ccc(C)c(N2C(=O)CC(Cc3ccccc3)C2=O)c1 (stereo not drawn)	-	-	-	-	-
Cc1ccc(O)c(-c2cc(C(=O)Nc3ccc(S(=O)(=O)Nc4nccc(C)n4)cc3)[nH]n2)c1	-	-	-	-	78
COc1ccc(O)c(/C=N/n2c(-c3ccco3)csc2=Nc2cccnc2)c1	1.2	-	-	-	-
CC(C)N(C(=O)CSc1n[nH]c(=O)n1CCc1ccccc1)C(C)C	-	-	-	-	-
Fc1ccc(Oc2nc(-c3ccccc3)nnc2C(F)(F)F)cc1	?	-	-	-	10
Cc1ccccc1C(=O)Nc1ccnn1C1CCN(Cc2cnn(C(C)C)c2)CC1	-	-	-	-	17
O=C(c1ccc(Cl)c(Cl)c1)c1cnc(Nc2ccccc2)s1	-25	-	-	-	-
COc1ccc2cc(C(=O)COC(=O)COc3ccc4c(C)cc(=O)oc4c3)ccc2c1	69.2	-	-	-	-
Cc1ccc(CS(=O)(=O)c2ncc(Cl)c(C(=O)Nc3nnc(C(C)C)s3)n2)cc1	-	-	-	-	-
O=C(Nc1nc(-c2ccccc2)c(-c2ccccc2)s1)c1ccc(S(=O)(=O)N2CCCC2)cc1	82.3	-	-	-	-
COc1cc(C(=O)Nc2cc(Cl)ccc2-n2cncn2)ccc1OC(F)F	-	-	-	-	-
CCOC(=O)c1ccc(-c2csc(NC(=O)CN3CCC(C)CC3)n2)cc1	-	-	-	-	-
COc1cc(NC(=O)NS(=O)(=O)c2ccc(C)cc2)cc(OC)c1	-	-	-	-	-
COc1ccc(NC(=O)COc2cccc(-n3cnnn3)c2)cc1	-	-	-	-	-
COc1cc(C)c(CN2CCC(n3nccc3NC(=O)C3CC3)CC2)cc1C	-	-	-	-	-
Cc1cccc(-c2nnc(-c3ccc4ccccc4c3)o2)c1	-	.	-	.	.
COc1ccc(OC)c(NC(=O)c2cccc(N3C(=O)C4C5C=CC(C6CC56)C4C3=O)c2)c1 (stereo not drawn)	-	-	-	-	-
CN(C)Cc1cc(C(F)(F)F)ccc1C(O)(c1ccccc1)c1ccccc1	-	.	-	.	.
CC(=O)n1nc(-c2ccccc2)nc1NCc1ccc(F)cc1	.	32	-	-	-
CC1CCc2onc(C(=O)NCc3ccco3)c2C1 (stereo not drawn)	.	-	-	-	+
COc1ccc(N(CC(=O)N/N=C/c2ccc(C(=O)O)cc2)S(=O)(=O)c2ccc(NC(C)=O)cc2)cc1	-	-	-	-	-
O=C1Nc2ccccc2C12OCC1(CO2)COC2(OC1)C(=O)Nc1ccccc12 (stereo not drawn)	-	-	-	-	-
CCN(CC)C(=O)C1=C(C)N(Cc2ccc(OC)cc2)C(=O)C(CC(=O)NCCCN(C)C)C1 (stereo not drawn)	-	.	.	.	.
Cc1cc2c3c([nH]c2cc1S(=O)(=O)N1CCC2(CC1)OCCO2)CCCC3=O	-	-	-	-	-
CC(C)Cc1nnc(NC(=O)CCC(=O)NC2CCCc3ccccc32)s1 (stereo not drawn)	-	-	-	-	-
NS(=O)(=O)c1cc(Br)c2c(c1)S(=O)(=O)NCN2	-	.	.	.	.
COc1cc(C=O)cc(Cl)c1OC(=O)N1CCOCC1	-	-	-	-	-
O=C(Nc1ccccc1)c1ccccc1CCc1ccccc1	-	-	-	-	22.6
